Laboratory results published in ChEMBL document CHEMBL1629654, “Breakthrough Aspergillus fumigatus and Candida albicans double infection during caspofungin treatment: laboratory characteristics and implication for susceptibility testing” (2009).
In brackets after ≈: the same amount, converted by molar mass. Activity calls are given as the source filed them. No cut-off for these calls is given here.

How the values were obtained:
[1] = tested on: Meyerozyma guilliermondii; assay: Antimicrobial activity against Candida guilliermondii after 24 hrs by M27-A3 method; type: functional
[2] = tested on: Candida parapsilosis; assay: Antimicrobial activity against Candida parapsilosis after 48 hrs by 80% endpoint M27-A method; conditions: Lodderomyces parapsilosis
[3] = tested on: Candida parapsilosis; assay: Antimicrobial activity against Candida parapsilosis after 48 hrs by NCCLS microdilution method; type: functional; conditions: Lodderomyces parapsilosis
[4] = tested on: Candida albicans; assay: Antimicrobial activity against Candida albicans isolate S at 1 ug/ml grown on RPMI 1640 medium after 24 hrs by disk diffusion method; type: functional
Method in brief: (§1)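 Disk diffusion on 90-mm RPMI 1640 with 2% glucose agar or on Mueller-Hinton agar. Plates were swabbed in three directions with a yeast suspension of 1–5 × 10^6 cells/ml. Paper disks (6 mm) held 1, 5 or 25 µg drug. Zone diameters were read at 24 and 48 h; values are means of two experiments.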

[5] = tested on: Pichia kudriavzevii; assay: Antimicrobial activity against Candida krusei after 48 hrs by Etest; type: functional
[6] = tested on: Candida albicans; assay: Antimicrobial activity against Candida albicans isolate R at 1 ug/ml after 48 hrs by agar dilution method; type: functional, organism-based
Method in brief: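 Agar dilution on Sabouraud agar with caspofungin at 0, 0.5, 1 and 2 per ml. Isolates were subcultured 2 days on CHROMagar. Suspensions of 1×10^6 to 5×10^6 CFU/ml in sterile water were diluted 1,500-fold, and approximately 3 to 15 cells were spread per agar surface. Growth or no growth was scored, with repeated testing.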

[7] = tested on: Nakaseomyces glabratus; assay: Antimicrobial activity against Candida glabrata after 48 hrs by Etest; type: functional
[8] = tested on: Candida albicans; assay: Antimicrobial activity against Candida albicans isolate R at 25 ug/ml grown on RPMI 1640 medium after 48 hrs by disk diffusion method; type: functional; method in brief: as §1
[9] = tested on: Candida albicans; assay: Antimicrobial activity against Candida albicans isolate R infected in NMRI mouse assessed as decrease in kidney bacterial burden at 6 mg/kg, ip measured on day 4; type: functional, organism-based; parameters: dose 6 mg/kg
Method in brief: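 NMRI mice (26 to 30 g), seven per group, were infected intravenously on day 0 with 1×10^5 CFU. They received caspofungin ip on days 1 to 3 in 0.5 ml; saline-treated mice served as controls. On day 4 the kidneys were removed and homogenized, and 10-fold dilutions were spot plated. Results are log10 CFU/ml homogenate (detection limit 50 CFU/ml), compared by Mann-Whitney test.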

For `CC[C@H](C)C[C@H](C)CCCCCCCCC(=O)N[C@H]1C[C@@H](O)[C@@H](NCCN)NC(=O)[C@@H]2[C@@H](O)CCN2C(=O)[C@H]([C@H](O)CCN)NC(=O)[C@H]([C@H](O)[C@@H](O)c2ccc(O)cc2)NC(=O)[C@@H]2C[C@@H](O)CN2C(=O)[C@H]([C@@H](C)O)NC1=O` [CASPOFUNGIN], which MIC90 [1] is on record?
Its MIC90 is 1 µg/mL (≈ 0.915 µM).

And the MIC90 [2]?
Its MIC90 is 2 µg/mL (≈ 1.83 µM).

What about the MIC90 [3] of the same compound?
The MIC90 was 2 µg/mL (≈ 1.83 µM).

What about the “inhibition zone (IZ)” value [4] of the same compound?
Its value is 10.7 mm.

What about the MIC90 [5] of the same compound?
Its MIC90 is 1 µg/mL (≈ 0.915 µM).

What about the “growth inhibition (GI)” value [6] of the same compound?
Its value is “inactive”.

What about the MIC90 [7] of the same compound?
Its MIC90 is 0.25 µg/mL (≈ 0.229 µM).

What about the “inhibition zone (IZ)” value [8] of the same compound?
The value was 11.9 mm.

And the Activity [9]?
Its Activity is “inactive”.
